Entries after “also recorded” stand apart in the source; their conditions may differ. Where two headings read alike, the source gives them in different places.
What was measured:
CB1R and CB2R = assay: Competition for [3H]CP55940 binding in HEK293 cell membranes; parameters: species or system human; conditions: HEK293 cell membranes without heterologous CB1R/CB2R
AI-sensitive GPCRs [1] = assay: Competition for [3H]WIN55212-2 binding in HEK293 cell membranes; parameters: species or system human
In short: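 P2 membrane fractions were prepared from independent HEK293 cultures, which lack CB1R and CB2R. Membranes were incubated with [³H]WIN55212-2 and increasing concentrations of test compound, and specific binding was measured by filtration. Nonspecific binding was defined with 1 μM unlabelled WIN55212-2.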

human CB1R = human CB1R (Homo sapiens, UniProt P21554); assay: CB1R internalization in HEK293 cells stably expressing HA-tagged CB1R; assay type: cell-based; conditions: AI compounds tested at 3 μM
In short: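 Human CB1R carrying an HA tag was expressed in cultured HEK293 cells. Test compound was applied at 3 μM, with CP55940 at 1 μM as the positive control. Internalization was read as % of vehicle control. Data are mean ± SEM of 3–5 independent experiments, compared by one-way ANOVA with Bonferroni post-test.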

human CB2R = human CB2R (Homo sapiens, UniProt P34972); assay: CB2R internalization in HEK293 cells stably expressing HA-tagged CB2R; assay type: cell-based; conditions: AI compounds tested at 3 μM
In short: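 HA-tagged human CB2R was expressed heterologously in cultured HEK293 cells. Test compound was given at 3 μM, with or without the CB2R antagonist AM630 at 1 μM; CP55940 at 1 μM served as the positive control. Internalization was expressed as % of vehicle control. Mean ± SEM of 3–5 independent experiments; one-way ANOVA with Bonferroni post-test.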

mouse CB2R = conditions: cited from earlier work
AI-sensitive GPCRs [2] = assay: [35S]GTPγS binding in HEK293 cell membranes; assay type: biochemical, human; conditions: for [35S]GTPγS response after pertussis toxin: PTX 100 ng/ml pretreatment of HEK293 cells for 20 h
[3] = read-out: KiHigh (AIHigh binding sites), high affinity site

Chain of human CB1R (P21554 whole entry): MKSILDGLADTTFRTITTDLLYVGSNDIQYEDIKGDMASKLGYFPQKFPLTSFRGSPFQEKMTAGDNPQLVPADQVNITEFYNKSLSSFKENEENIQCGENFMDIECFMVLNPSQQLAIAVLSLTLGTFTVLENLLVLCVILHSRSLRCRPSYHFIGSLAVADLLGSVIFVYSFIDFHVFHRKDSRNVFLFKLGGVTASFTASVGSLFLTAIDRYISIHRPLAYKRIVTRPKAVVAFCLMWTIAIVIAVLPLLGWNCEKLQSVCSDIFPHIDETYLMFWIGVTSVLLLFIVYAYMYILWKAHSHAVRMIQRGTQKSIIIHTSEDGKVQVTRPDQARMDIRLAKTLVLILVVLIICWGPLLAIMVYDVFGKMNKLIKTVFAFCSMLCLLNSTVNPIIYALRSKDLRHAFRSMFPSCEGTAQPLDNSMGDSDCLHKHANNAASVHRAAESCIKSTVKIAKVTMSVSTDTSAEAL
Chain of human CB2R (P34972 whole entry): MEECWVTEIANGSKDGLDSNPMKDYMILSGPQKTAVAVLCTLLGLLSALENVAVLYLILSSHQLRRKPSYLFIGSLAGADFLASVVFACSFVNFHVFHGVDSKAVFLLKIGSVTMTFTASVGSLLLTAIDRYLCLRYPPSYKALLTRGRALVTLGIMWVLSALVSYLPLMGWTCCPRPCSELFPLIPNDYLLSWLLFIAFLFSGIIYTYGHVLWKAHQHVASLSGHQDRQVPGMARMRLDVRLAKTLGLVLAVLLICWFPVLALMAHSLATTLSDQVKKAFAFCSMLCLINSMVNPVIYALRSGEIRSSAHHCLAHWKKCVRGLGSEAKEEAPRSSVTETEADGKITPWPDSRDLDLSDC

## CCCCCCC(C)(C)c1ccc([C@@H]2C[C@H](O)CC[C@H]2CCCO)c(O)c1 [CP55940]
CB1R and CB2R
  competition for [3H]CP55940 binding (in words): failed to compete

## Cc1ccc(C(=O)c2c(C)n(CCN3CCOCC3)c3ccccc23)c2ccccc12 [Compound 2]
AI-sensitive GPCRs [1]
  manner of competition for [3H]WIN55212-2 binding (biphasic / monophasic): biphasic
AI-sensitive GPCRs [1]; [3]
  Ki: 0.8 nM
Human CB1R
  CB1R internalization (in words): retained significant activity; also recorded: stimulate significant CB1R internalization
Human CB2R
  CB2R internalization (in words): stimulated significant CB2R internalization; also recorded: activate
Mouse CB2R
  activation of mouse CB2R measured by receptor internalization: do not activate

## Cc1ccc(C(=O)c2c3n(c4ccccc24)CCCC3)c2ccccc12 [Compound 4]
AI-sensitive GPCRs [1]
  manner of competition for [3H]WIN55212-2 binding (biphasic / monophasic): biphasic
Human CB1R
  CB1R internalization (in words): retained significant activity; also recorded: stimulate significant CB1R internalization
Human CB2R
  CB2R internalization (in words): stimulated significant CB2R internalization; also recorded: activate
Mouse CB2R
  activation of mouse CB2R measured by receptor internalization: do not activate

## Cc1ccc(C(=O)c2c(C)n(CC(F)(F)F)c3ccccc23)c2ccccc12 [Compound 5]
Human CB1R
  CB1R internalization (in words): inactive
Human CB2R
  CB2R internalization (in words): stimulated significant CB2R internalization; also recorded: activate
Mouse CB2R
  activation of mouse CB2R measured by receptor internalization: do not activate

## COc1ccc2c(c1)c(C(=O)c1ccc(C)c3ccccc13)c(C)n2CCN1CCOCC1 [Compound 7]
AI-sensitive GPCRs [1]
  competition for [3H]WIN55212-2 binding (in words): inactive; also recorded: loss of binding

## COc1ccc2c(C(=O)c3ccc(C)c4ccccc34)c(C)n(CCN3CCOCC3)c2c1 [Compound 8]
AI-sensitive GPCRs [2]
  stimulation of [35S]GTPγS binding (in words): increase

## Cc1ccc(C(=O)c2c(C)n(CCN3CCOCC3)c3ccc(Cl)cc23)c2ccccc12 [Compound 9]
AI-sensitive GPCRs [1]
  manner of competition for [3H]WIN55212-2 binding (biphasic / monophasic): biphasic
AI-sensitive GPCRs [1]; [3]
  Ki: 10 nM
AI-sensitive GPCRs [1]; read-out: KiLow (AILow binding sites), low affinity site
  Ki: 2300 nM

## Cc1ccc(C(=O)c2c(C)n(CCN3CCOCC3)c3cc(Cl)ccc23)c2ccccc12 [Compound 10]
AI-sensitive GPCRs [1]; low affinity site
  KiLow (AILow binding sites): undetectable
AI-sensitive GPCRs [2]
  stimulation of [35S]GTPγS binding (in words): increase
  [35S]GTPγS response after pertussis toxin: pertussis toxin-sensitive

## Cc1ccc(C(=O)c2c(C)n(CCN3CCOCC3)c3cc(Cl)cc(Cl)c23)c2ccccc12 [Compound 11]
AI-sensitive GPCRs [1]
  competition for [3H]WIN55212-2 binding (in words): inactive
AI-sensitive GPCRs [1]; at 1 μM
  binding at 1 μM: no measurable binding

## Cc1ccc(C(=O)c2c(C)n(CCN3CCOCC3)c3ncccc23)c2ccccc12 [Compound 12]
AI-sensitive GPCRs [1]
  enhanced activity at AIHigh versus AILow: ~ 1000 fold
  manner of competition for [3H]WIN55212-2 binding (biphasic / monophasic): biphasic
AI-sensitive GPCRs [1]; [3]
  Ki: 0.4 nM
AI-sensitive GPCRs [2]
  stimulation of [35S]GTPγS binding (in words): increase
  [35S]GTPγS response after pertussis toxin: pertussis toxin-sensitive
Human CB1R
  CB1R internalization (in words): retained significant activity; also recorded: stimulate significant CB1R internalization
Human CB2R
  CB2R internalization (in words): stimulated significant CB2R internalization; also recorded: activate
Mouse CB2R
  activation of mouse CB2R measured by receptor internalization: do not activate

## Cc1ccc(C(=O)c2c(C)n(CCN3CCOCC3)c3cnccc23)c2ccccc12 [Compound 13]
AI-sensitive GPCRs [1]
  manner of competition for [3H]WIN55212-2 binding (biphasic / monophasic): biphasic
AI-sensitive GPCRs [1]; [3]
  Ki: 5.8 nM

## CCn1c(C)c(C(=O)c2ccc(OC)cc2)c2ccccc21 [Compound 14]
AI-sensitive GPCRs [1]
  competition for [3H]WIN55212-2 binding (in words): inactive

## C1=C(CCN2CCOCC2)c2ccccc2/C1=C\c1cccc2ccccc12 [Compound 31, reference compound]
AI-sensitive GPCRs [1]
  competition for [3H]WIN55212-2 binding (in words): compete
AI-sensitive GPCRs [2]
  stimulation of [35S]GTPγS binding (in words): stimulated

## C1=C(CCN2CCOCC2)c2ccccc2/C1=C/c1cccc2ccccc12 [Compound 32, reference compound]
AI-sensitive GPCRs [1]
  competition for [3H]WIN55212-2 binding (in words): weakly competes

## CC1=C(CCN2CCOCC2)c2ccccc2/C1=C\c1cccc2ccccc12 [Compound 33, reference compound]
AI-sensitive GPCRs [1]
  competition for [3H]WIN55212-2 binding (in words): compete
AI-sensitive GPCRs [2]
  stimulation of [35S]GTPγS binding (in words): stimulated

## CC1=C(CCN2CCOCC2)c2ccccc2/C1=C/c1cccc2ccccc12 [Compound 34, reference compound]
AI-sensitive GPCRs [1]
  competition for [3H]WIN55212-2 binding (in words): does not compete; also recorded: no significant competition

## Cc1c(C(=O)c2cccc3ccccc23)c2ccccc2n1C [JWH-042, reference compound]
AI-sensitive GPCRs [1]
  manner of competition for [3H]WIN55212-2 binding (biphasic / monophasic): biphasic

## Cc1ccc(C(=O)c2c(C)n(C)c3ccccc23)c2ccccc12 [JWH-450, reference compound]
AI-sensitive GPCRs [1]
  manner of competition for [3H]WIN55212-2 binding (biphasic / monophasic): biphasic

## CCn1c(C)c(C(=O)c2ccc(C)c3ccccc23)c2ccccc21 [JWH-451, reference compound]
AI-sensitive GPCRs [1]
  manner of competition for [3H]WIN55212-2 binding (biphasic / monophasic): biphasic
AI-sensitive GPCRs [1]; [3]
  Ki: 1.5 nM
AI-sensitive GPCRs [2]
  stimulation of [35S]GTPγS binding (in words): increases
  [35S]GTPγS response after pertussis toxin: significantly reduced
AI-sensitive GPCRs [2]; SR141617 (1 μM) and SR144528 (1 μM)
  [35S]GTPγS response in presence of CB1R and CB2R antagonists: insensitive; also recorded: not affected
Human CB1R
  CB1R internalization (in words): inactive
Human CB2R
  CB2R internalization (in words): stimulated significant CB2R internalization; also recorded: activate
Mouse CB2R
  activation of mouse CB2R measured by receptor internalization: do not activate

## Cc1c(C(=O)NN2CCCCC2)nn(-c2ccc(Cl)cc2Cl)c1-c1ccc(Cl)cc1 [SR141617]
CB1R and CB2R
  competition for [3H]CP55940 binding (in words): failed to compete

## Cc1c(C(=O)c2cccc3ccccc23)c2cccc3c2n1[C@@H](CN1CCOCC1)CO3 [WIN55212-2, reference compound]
AI-sensitive GPCRs [1]
  manner of competition for [3H]WIN55212-2 binding (biphasic / monophasic): biphasic
AI-sensitive GPCRs [1]; read-out: KiHigh, high affinity site of biphasic competition curve
  Ki: 0.043 nM
AI-sensitive GPCRs [1]; read-out: KiLow, low affinity site of biphasic competition curve
  Ki: 7.2 nM

## Cc1c(C(=O)c2cccc3ccccc23)c2cccc3c2n1[C@H](CN1CCOCC1)CO3 [WIN55212–3, reference compound]
AI-sensitive GPCRs [1]
  competition for [3H]WIN55212-2 binding (in words): absence of competition

## SR144528
CB1R and CB2R
  competition for [3H]CP55940 binding (in words): failed to compete

— PMC10917149 (European journal of medicinal chemistry, 2023)
